Experimental data gathered from unrelated publications.
Compare with care: the assays were run in different laboratories.
Target: MAP kinase-activated protein kinase 2 (MAPKAPK2, Homo sapiens, UniProt P49137)

| Structure (SMILES) | test | setting | remaining binding |
| --- | --- | --- | --- |
| Cc1c[nH]c2nccc(Oc3c(F)cc(Nc4cc(Cl)nc(N)n4)cc3F)c12 | cell-free assay, competition with immobilised ligand | 0.1 µM | 100% |
| CC(C)(C)c1ccc(-c2nc(CBr)nn2-c2cccc(O)c2)cc1 | cell-free assay, competition with immobilised ligand | 10 µM | 100% |
| C=CC(=O)N1CCC(C(=O)NCC(=O)N2CCN(c3nc(-c4cnc(N)nc4C(F)F)nc(N4CCOCC4)n3)CC2)CC1 | binding, competition with immobilised ligand | 1 µM | 100% |
| COCCOc1nc(-c2ccc(Cl)nc2)nc2c1CN(C(=O)c1ncn3ccccc13)CC2 | cell-free assay, competition with immobilised ligand | 0.1 µM | 73% |
| O=C(NCCCN1CCOCC1)c1ccc(Nc2nccc(-c3cc4ccccc4s3)n2)cc1 | binding, competition with immobilised ligand | 1 µM | 100% |
| c1cncc(-c2cccc(Nc3nccc(NC4CCCCC4)n3)c2)c1 | binding, competition with immobilised ligand | 10 µM | 100% |
| O=C(c1ccc(Nc2nccc(-c3cc4ccccc4s3)n2)cc1)N1CCC(N2CCCC2)CC1 | binding, competition with immobilised ligand | 1 µM | 100% |
| CN([C@@H]1CCc2c(CC(=O)O)c3ccccc3n2C1)S(=O)(=O)c1ccc(F)cc1 | cell-free assay, competition with immobilised ligand | 1 µM | 100% |
| CN(C)c1ncc(F)c(-c2cnn3ncccc23)n1 | binding | 1 µM | 100% |
| CNC(=O)Nc1ccc2c(c1)[C@@]1(CC2)OC(=O)N(CC(=O)N(Cc2ccc(F)cc2)[C@@H](C)C(F)(F)F)C1=O | cell-free assay, competition with immobilised ligand | 1 µM | 100% |
| Cc1cnn2ncc(-c3ccnc(N(C)C)n3)c2c1 | binding | 1 µM | 100% |
| O=C(O)c1cc(-c2ccc(C3CCNCC3)cc2)c2ccc(-c3ccc(C(F)(F)F)cc3)cc2c1 | cell-free assay, competition with immobilised ligand | 1 µM | 51% |
| CN(c1nccc(-c2cnn3ncccc23)n1)C1CC1 | binding | 1 µM | 83% |
| C[C@@H](c1ccc(-n2cnc3c(N)ncnc32)cc1)N1CCc2nn(C)c(Cc3ccccc3)c2C1=O | binding, competition with immobilised ligand | 0.1 µM | 49% |
| O=C(NCC1CCOCC1)c1n[nH]cc1NC(=O)c1c(F)cccc1F | binding, competition with immobilised ligand | 1 µM | 66% |
| O=C(NS(=O)(=O)c1ccc(NCC2CCOCC2)c([N+](=O)[O-])c1)c1ccc(N2CCN(Cc3ccc(C(F)(F)F)cc3-c3ccc(Cl)cc3)CC2)cc1Oc1cnc2[nH]ccc2c1 | cell-free assay, competition with immobilised ligand | 1 µM | 81% |
| O=C(NCCCN1CCOCC1)c1ccc(Nc2ncc(Cl)c(-c3ccc(Cl)s3)n2)cc1 | binding, competition with immobilised ligand | 1 µM | 100% |
| CNCc1ccccc1-c1csc([C@H](C)Nc2nc(C)nc3cc(OC)c(OC)cc23)c1 | cell-free assay, competition with immobilised ligand | 1 µM | 80% |
| N[C@H]1CCN(c2nccc(-c3cnn4ncccc34)n2)C1 | binding | 1 µM | 39% |
| COc1ncc2cc3ccccc3nc2c1C#N | cell-free assay, competition with immobilised ligand | 5 µM | 100% |
| CN(CCCC(F)(F)F)c1nccc(-c2cnn3ncccc23)n1 | binding | 1 µM | 100% |
| CNC(=O)[C@@H]1CC[C@@H](n2c(-c3ccc4cnccc4c3)nc3ccc(C(=O)NCc4cccc(C(N)=O)c4)cc32)C1 | binding, competition with immobilised ligand | 1 µM | 98% |
| C[C@@H]1CN(c2ccc3ncc(-c4ccc5[nH]nc(C6CC6)c5c4)n3n2)C[C@H](C)O1 | binding, competition with immobilised ligand | 0.5 µM | 89% |
| F[C@@H]1CCN(c2nccc(-c3cnn4ncccc34)n2)C1 | binding | 1 µM | 93% |
